Test results published in ChEMBL document CHEMBL1165919, “Synthesis, vasorelaxant activity and antihypertensive effect of benzo[d]imidazole derivatives” (Bioorg Med Chem, 2010).
Activity calls are given as the source filed them. The rule behind the calls is not given here.

Experiments:
[1] = test system: Aorta; assay: Vasorelaxant activity in Wistar rat endothelium-intact thoracic aortic ring assessed as inhibition of noradrenaline-induced contraction treated after noradrenaline challenge measured after 60 mins; assay type: functional, tissue-based; details: 1 h
In short: (§1)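 Thoracic aorta came from male Wistar rats (250–350 g), cleaned and cut into 4–5 mm rings. Endothelium was rubbed off some rings with forceps and its absence confirmed by no relaxation to carbachol. Rings were washed every 30 min for 2 h, pre-contracted with noradrenaline (0.1), then given the test agent cumulatively. Concentration-response curves (n=5–6, mean ± SEM) were fitted nonlinearly to give EC50.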

[2] = test system: Aorta; assay: Vasorelaxant activity in Wistar rat endothelium-denuded thoracic aortic ring assessed as inhibition of noradrenaline-induced contraction treated after noradrenaline challenge measured after 60 mins; assay type: functional, tissue-based; in short: as §1
[3] = test system: Rattus norvegicus; assay: Antihypertensive activity in SHR rat assessed as moderate decrease in systolic blood pressure at 50 mg/kg, po after 6 hrs; details: Artery
[4] = test system: Aorta; assay: Ratio of pimobendan EC50 to compound EC50 for vasorelaxant activity in pre-contracted Wistar rat endothelium-intact thoracic aortic ring; assay type: functional
[5] = test system: Rattus norvegicus; assay: Antihypertensive activity in po dosed SHR rat assessed as decrease in systolic blood pressure after 6 hrs; assay type: functional, organism-based; details: Artery
[6] = test system: Rattus norvegicus; assay: Antihypertensive activity in SHR rat assessed as moderate decrease in systolic blood pressure at 50 mg/kg, po after 6 hrs; assay type: functional, organism-based; design: dose 50 mg/kg; details: Artery
[7] = test system: Rattus norvegicus; assay: Antihypertensive activity in SHR rat assessed as sustained decrease in systolic blood pressure at 100 mg/kg, po after 6 hrs; assay type: functional, organism-based; design: dose 100 mg/kg; details: Artery
[8] = test system: Rattus norvegicus; assay: Antihypertensive activity in SHR rat assessed as effect on heart rate at 50 mg/kg, po after 6 hrs; assay type: functional, organism-based; design: dose 50 mg/kg
[9] = test system: Rattus norvegicus; assay: Antihypertensive activity in SHR rat assessed as effect on heart rate at 100 mg/kg, po after 6 hrs; assay type: functional, organism-based; design: dose 100 mg/kg
[10] = test system: Rattus norvegicus; assay: Antihypertensive activity in SHR rat assessed as effect on heart rate at 25 mg/kg, po after 6 hrs; assay type: functional, organism-based; design: dose 25 mg/kg
[11] = test system: Rattus norvegicus; assay: Antihypertensive activity in SHR rat assessed as decrease in systolic blood pressure at 25 mg/kg, po after 6 hrs; assay type: functional, organism-based; design: dose 25 mg/kg; details: Artery
[12] = Rattus norvegicus, Wistar, Aorta, 1 h
[13] = Rattus norvegicus, Wistar, Aorta, 1 h, read-out: EC50

Row | EC50 [1] | EC50 [2, 13] | SMILES | Emax [1] | Emax [2, 12] | other results
1 | 4.67 µM | – | COc1ccc(-c2nc3cc(C4=NNC(=O)CC4C)ccc3[nH]2)cc1 (stereo not drawn) [PIMOBENDAN] | 93.2% | – | –
2 | 4.93 µM | 35.1 µM | O=[N+]([O-])c1ccc2[nH]c(-c3ccccc3)nc2c1 | 73.8% | 60.5% | –
3 | 3.71 µM | 15 µM | CCOc1ccccc1-c1nc2cc([N+](=O)[O-])ccc2[nH]1 | 84.8% | 46.4% | –
4 | – | 0.03 µM | CCOC(=O)C1=C(C)NC(C)=C(C(=O)OC)C1c1cccc([N+](=O)[O-])c1 (stereo not drawn) [NITRENDIPINE] | – | 98.9% | –
5 | 3.23 µM | 43.6 µM | COc1ccc(-c2nc3cc([N+](=O)[O-])ccc3[nH]2)c(OC)c1OC | 90% | 58.9% | –
6 | 0.51 µM | – | C[N+](C)(C)CCOC(N)=O.[Cl-] [CARBACHOL] | 106% | – | EC50 [2]: Not Active; Emax [2]: inactive
7 | 524 µM | 524 µM | CCCOc1ccc(-c2nc3cc(C(F)(F)F)ccc3[nH]2)cc1 | 51% | 19% | –
8 | 548 µM | 549 µM | CCOc1ccccc1-c1nc2cc(C(F)(F)F)ccc2[nH]1 | 91% | 19.8% | –
9 | 3.18 µM | 15 µM | O=[N+]([O-])c1ccccc1-c1nc2cc(C(F)(F)F)ccc2[nH]1 | 93.2% | 85.3% | –

Continued, compound first:

Row | SMILES | EC50 [1] | EC50 [2, 13] | Emax [1] | Emax [2, 12] | other results
10 | FC(F)(F)c1ccc2[nH]c(-c3ccc4c(c3)OCO4)nc2c1 | 38.5 µM | 77.4 µM | 101% | 99.6% | –
11 | COc1ccccc1-c1nc2cc(C(F)(F)F)ccc2[nH]1 | 210 µM | 575 µM | 75.1% | 45.7% | –
12 | FC(F)(F)c1ccc2[nH]c(-c3ccccc3)nc2c1 | 369 µM | 468 µM | 91.2% | 75.6% | –
13 | C[C@H](CS)C(=O)N1CCC[C@H]1C(=O)O | – | – | – | – | Activity [3]: Active
14 | COc1cc(-c2nc3cc([N+](=O)[O-])ccc3[nH]2)ccc1O | 1.81 µM | 19.5 µM | 91.7% | 55.2% | Ratio EC50 [4]: 2.5; Activity [5]: Dose-dependent effect; Activity [6]: Active; Activity [7]: Active; Activity [8]: inactive; Activity [9]: inactive; Activity [10]: inactive; Activity [11]: inactive; Activity [3]: Active
15 | CN(C)c1ccc(-c2nc3cc(C(F)(F)F)ccc3[nH]2)cc1 | 550 µM | 550 µM | 63.2% | 30.9% | –
16 | COc1cc(-c2nc3cc(C(F)(F)F)ccc3[nH]2)ccc1O | 34.8 µM | 140 µM | 99.5% | 97.7% | –
17 | Oc1ccc(-c2nc3cc(C(F)(F)F)ccc3[nH]2)cc1 | 219 µM | 219 µM | 51.1% | 37% | –
18 | COc1ccc(-c2nc3cc([N+](=O)[O-])ccc3[nH]2)cc1OC | 2.5 µM | 302 µM | 75% | 36.3% | –
19 | CC(C)Oc1ccccc1-c1nc2cc([N+](=O)[O-])ccc2[nH]1 | 4.89 µM | 14.1 µM | 80.7% | 31.7% | –
